Reference: ChEMBL document CHEMBL2401709 (J Med Chem, 2013)
Calls of active or inactive are those of the source. The calls are words filed in the database; no cut-off is given here.

Assays:
G-361 [1] = experiment: Cytotoxicity against human G361 cells assessed as growth inhibition after 72 hrs by calcein AM staining-based fluoroscence assay; format: functional, cell-based; conditions: G-361, 72 h
HCT-116 = experiment: Cytotoxicity against human HCT116 cells assessed as growth inhibition after 72 hrs by calcein AM staining-based fluoroscence assay; format: functional, cell-based; conditions: HCT-116, 72 h
HeLa = experiment: Cytotoxicity against human HeLa cells assessed as growth inhibition after 72 hrs by calcein AM staining-based fluoroscence assay; format: functional, cell-based
[2] = target: Cyclin-dependent kinase 2/cyclin E1 (Homo sapiens, UniProt P24941); experiment: Inhibition of human recombinant CDK2/Cyclin E expressed in baculovirus infected sf9 cells using histone H1 as substrate
MCF7 = experiment: Cytotoxicity against human MCF7 cells assessed as growth inhibition after 72 hrs by calcein AM staining-based fluoroscence assay; format: functional, cell-based; conditions: MCF7, 72 h
HOS = experiment: Cytotoxicity against human HOS cells assessed as growth inhibition after 72 hrs by calcein AM staining-based fluoroscence assay; format: functional, cell-based
K562 = experiment: Cytotoxicity against human K562 cells assessed as growth inhibition after 72 hrs by calcein AM staining-based fluoroscence assay; format: functional, cell-based; conditions: K562, 72 h
[3] = target: Cyclin-dependent kinase 1 (Homo sapiens, UniProt P06493); experiment: Inhibition of human recombinant CDK1
G-361 [4] = experiment: Induction of apoptosis in human G361 cells assessed as induction of caspase-9 clevage at 300 nM after 24 hrs by immunoblotting analysis; format: functional, cell-based
How it was run: (§1)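 Treated G361 cells harvested into Laemmli sample buffer. Proteins resolved by SDS-PAGE and blotted to nitrocellulose. Membranes blocked, probed overnight with specific primary antibodies, then peroxidase-conjugated secondaries. ECL detection by CCD camera. Actin served as loading control.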

G-361 [5] = experiment: Induction of apoptosis in human G361 cells assessed as induction of caspase-7 clevage at 300 nM after 24 hrs by immunoblotting analysis; format: functional, cell-based; how it was run: as §1
G-361 [6] = experiment: Induction of apoptosis in human G361 cells assessed as induction of caspase-3 clevage at 300 nM after 24 hrs by immunoblotting analysis; format: functional, cell-based; how it was run: as §1
G-361 [7] = experiment: Induction of apoptosis in human G361 cells assessed as decrease in Mcl-1 protein level at 300 nM after 24 hrs by immunoblotting analysis; format: functional, cell-based; how it was run: as §1
G-361 [8] = experiment: Induction of apoptosis in human G361 cells assessed as caspase 9 activation using Ac-DEHD-AMC as substrate at 300 nM after 24 hrs by fluorimetry assay; format: functional, cell-based; conditions: in the assay text read “Ac-LEHD-AMC” for “Ac-DEHD-AMC”
How it was run: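 G361 lysates were made in CHAPS extraction buffer, pH 7.4, clarified at 10000g, and protein-equalized. They were incubated 24 h with 100 μM Ac-LEHD-AMC in 100 mM HEPES pH 7.5, 0.5 mM EDTA, 20% glycerol, 5 mM DTT. AMC fluorescence read at 355/460 nm (ex/em).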

[9] = target: Cyclin-dependent kinase 9 (Homo sapiens) (UniProt P50750); experiment: Inhibition of CDK9-mediated RNA polymerase 2 phosphorylation at ser2 in human G361 cells at 300 nM after 24 hrs by immunoblotting analysis; format: cell-based; conditions: G-361; how it was run: as §1
CDK2/CDK4 (Homo sapiens) = CDK2/CDK4 (Homo sapiens) (UniProt P11802+P24941); experiment: Inhibition of CDK2/4-mediated retinoblastoma protein phosphorylation at ser780 in human G361 cells at 300 nM after 24 hrs by immunoblotting analysis; format: cell-based; conditions: G-361; how it was run: as §1
G-361 [10] = experiment: Induction of apoptosis in human G361 cells assessed as induction of PARP-1 clevage at 300 nM after 24 hrs by immunoblotting analysis; format: functional, cell-based; how it was run: as §1
G-361 [11] = experiment: Induction of apoptosis in human G361 cells assessed as decrease in Mcl-1 at 300 nM after 24 hrs by immunoblotting analysis; format: functional, cell-based; how it was run: as §1
G-361 [12] = experiment: Induction of apoptosis in human G361 cells assessed as caspase 3/7 activation using Ac-DEVD-AMC as substrate at 300 nM after 24 hrs by fluorimetry assay; format: functional, cell-based
[13] = target: Cyclin-dependent kinase 2/cyclin E1 (Homo sapiens) (UniProt P24864+P24941); experiment: Ratio of roscovitine IC50 to compound IC50 for human recombinant CDK2/Cyclin E; format: protein-complex assay

Chain of Cyclin-dependent kinase 1 (P06493 whole entry): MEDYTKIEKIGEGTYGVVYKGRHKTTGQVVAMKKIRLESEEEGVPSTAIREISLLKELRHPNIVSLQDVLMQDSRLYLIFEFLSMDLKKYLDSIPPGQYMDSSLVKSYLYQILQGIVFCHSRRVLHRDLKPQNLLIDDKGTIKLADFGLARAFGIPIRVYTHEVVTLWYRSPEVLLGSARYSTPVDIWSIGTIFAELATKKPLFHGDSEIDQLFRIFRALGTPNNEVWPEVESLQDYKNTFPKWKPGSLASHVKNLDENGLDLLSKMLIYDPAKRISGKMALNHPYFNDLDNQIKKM
Chain of Cyclin-dependent kinase 9 (Homo sapiens) (P50750 whole entry): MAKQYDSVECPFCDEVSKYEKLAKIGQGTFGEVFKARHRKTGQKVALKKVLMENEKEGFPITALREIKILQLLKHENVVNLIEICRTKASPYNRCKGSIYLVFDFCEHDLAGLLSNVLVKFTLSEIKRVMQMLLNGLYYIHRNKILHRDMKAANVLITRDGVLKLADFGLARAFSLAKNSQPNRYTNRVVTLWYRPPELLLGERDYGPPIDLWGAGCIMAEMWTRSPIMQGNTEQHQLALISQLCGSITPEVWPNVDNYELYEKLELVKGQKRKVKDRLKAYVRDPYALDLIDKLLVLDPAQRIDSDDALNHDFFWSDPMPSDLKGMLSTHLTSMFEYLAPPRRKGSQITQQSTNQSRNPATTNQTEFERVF

| SMILES | IC50 (G-361 [1]) | IC50 (HCT-116) | IC50 (HeLa) | IC50 [2] | IC50 (MCF7) | IC50 (HOS) | IC50 (K562) | IC50 [3] | Activity (G-361 [4]) | Activity (G-361 [5]) | Activity (G-361 [6]) | Activity (G-361 [7]) | Activity (G-361 [8]) | Inhibition of RNA polymerase II Ser2 phosphorylation (qualitative) [9] | inhibition (CDK2/CDK4 (Homo sapiens)) | Activity (G-361 [10]) | Activity (G-361 [11]) | Activity (G-361 [12]) | Ratio IC50 [13] |
| --- | --- | --- | --- | --- | --- | --- | --- | --- | --- | --- | --- | --- | --- | --- | --- | --- | --- | --- | --- |
| NC1CCC(Nc2nc(NCc3ccc(-c4cccs4)cc3)c3ncn(C4CCCC4)c3n2)CC1 (stereo unspecified) | 655 nM | 592 nM | 358 nM | 20 nM | 290 nM | 247 nM | 307 nM | – | – | – | – | – | – | – | – | – | – | – | – |
| NC1CCC(Nc2nc(NCc3ccc(-c4ccccc4)cc3)c3ncn(C4CCCC4)c3n2)CC1 (stereo unspecified) | – | – | – | 26 nM | – | – | – | – | – | – | – | – | – | – | – | – | – | – | – |
| CC(C)(O)CNc1nc(NCc2ccc(-c3ccco3)nc2)c2ncn(C3CCCC3)c2n1 | 2100 nM | 1270 nM | 667 nM | 120 nM | 1300 nM | 560 nM | 1420 nM | 555 nM | – | – | – | – | – | – | – | – | – | – | – |
| CC(C)(O)CNc1nc(NCc2ccc(-c3ccco3)cc2)c2ncn(C3CCCC3)c2n1 | 17400 nM | 16700 nM | 14800 nM | 478 nM | 15300 nM | 21400 nM | 16800 nM | > 999 nM | – | – | – | – | – | – | – | – | – | – | – |
| NC1CCC(Nc2nc(NCc3ccc(-n4cccn4)cc3)c3ncn(C4CCCC4)c3n2)CC1 (stereo unspecified) | 220 nM | 320 nM | 170 nM | 12 nM | 139 nM | 103 nM | 119 nM | – | Active | Active | Active | Active | Active | Active | Active | Active | Active | Active | – |
| NC1CCC(Nc2nc(NCc3ccc(-c4ccco4)cc3)c3ncn(C4CCCC4)c3n2)CC1 (stereo unspecified) | 164 nM | 129 nM | 71 nM | 11.4 nM | 85 nM | 102 nM | 96 nM | – | – | – | – | – | – | – | – | – | – | – | – |
| COc1ccccc1-c1ccc(CNc2nc(NC3CCC(N)CC3)nc3c2ncn3C2CCCC2)cn1 (stereo unspecified) | 140 nM | 177 nM | 39 nM | 34 nM | 82 nM | 122 nM | 66 nM | – | – | – | – | – | – | – | – | – | – | – | – |
| NC1CCC(Nc2nc(NCc3ccc(Br)nc3)c3ncn(C4CCCC4)c3n2)CC1 (stereo unspecified) | 640 nM | 577 nM | 633 nM | – | 483 nM | 935 nM | 1180 nM | – | – | – | – | – | – | – | – | – | – | – | – |
| Nc1ccccc1-c1ccc(CNc2nc(NC3CCC(N)CC3)nc3c2ncn3C2CCCC2)cn1 (stereo unspecified) | 730 nM | 635 nM | 535 nM | 10 nM | 117 nM | 398 nM | 200 nM | – | – | – | – | – | – | – | – | – | – | – | – |
| NC1CCC(Nc2nc(NCc3ccc(-c4ccoc4)cc3)c3ncn(C4CCCC4)c3n2)CC1 (stereo unspecified) | 670 nM | 1040 nM | 140 nM | 13 nM | 247 nM | 140 nM | 287 nM | – | – | – | – | – | – | – | – | – | – | – | – |
| Nc1ccccc1-c1ccc(CNc2nc(NC3CCC(N)CC3)nc3c2ncn3C2CCCC2)cc1 (stereo unspecified) | 4120 nM | 930 nM | 1010 nM | 20.5 nM | 977 nM | 1880 nM | 1110 nM | – | – | – | – | – | – | – | – | – | – | – | – |
| NC1CCC(Nc2nc(NCc3ccc(-c4ccsc4)nc3)c3ncn(C4CCCC4)c3n2)CC1 (stereo unspecified) | 272 nM | 145 nM | 75 nM | 18 nM | 100 nM | 89 nM | 150 nM | – | Active | Active | Active | Active | Active | – | – | Active | Active | Active | – |
| COc1ccccc1-c1ccc(CNc2nc(NC3CCC(N)CC3)nc3c2ncn3C2CCCC2)cc1 (stereo unspecified) | 545 nM | 430 nM | 333 nM | 33 nM | 303 nM | 150 nM | 347 nM | – | – | – | – | – | – | – | – | – | – | – | – |
| NC1CCC(Nc2nc(NCc3ccc(-c4ccsc4)cc3)c3ncn(C4CCCC4)c3n2)CC1 (stereo unspecified) | 570 nM | 315 nM | 220 nM | 14 nM | 145 nM | 120 nM | 150 nM | – | – | – | – | – | – | – | – | – | – | – | – |
| NC1CCC(Nc2nc(NCc3ccc(-c4ccccc4)nc3)c3ncn(C4CCCC4)c3n2)CC1 (stereo unspecified) | 895 nM | 563 nM | 114 nM | 31 nM | 483 nM | 206 nM | – | 184 nM | – | – | – | – | – | – | – | – | – | – | – |
| NC1CCC(Nc2nc(NCc3ccc(-c4cccc(F)c4)nc3)c3ncn(C4CCCC4)c3n2)CC1 (stereo unspecified) | 49 nM | 74 nM | 36 nM | 14 nM | 33 nM | 44 nM | 61 nM | – | Active | Active | Active | Active | Active | Active | Active | Active | Active | Active | – |
| NC1CCC(Nc2nc(NCc3ccc(-c4cccc(F)c4)cc3)c3ncn(C4CCCC4)c3n2)CC1 (stereo unspecified) | 815 nM | 551 nM | 445 nM | 33.5 nM | 293 nM | 211 nM | 290 nM | – | – | – | – | – | – | – | – | – | – | – | – |
| NC1CCC(Nc2nc(NCc3ccc(-c4ccccc4O)cc3)c3ncn(C4CCCC4)c3n2)CC1 (stereo unspecified) | 4150 nM | 4350 nM | 4180 nM | 68 nM | 2910 nM | 1160 nM | 2610 nM | 777 nM | – | – | – | – | – | – | – | – | – | – | – |
| Nc1ccccc1CNc1nc(NC2CCC(N)CC2)nc2c1ncn2C1CCCC1 (stereo unspecified) | 2070 nM | 2300 nM | 1030 nM | 18 nM | 2330 nM | 2030 nM | 4040 nM | 93 nM | – | – | – | – | – | – | – | – | – | – | – |
| NC1CCC(Nc2nc(NCc3ccc(-c4cccs4)nc3)c3ncn(C4CCCC4)c3n2)CC1 (stereo unspecified) | 150 nM | 97 nM | 40 nM | 4 nM | 92 nM | 32 nM | 100 nM | – | Active | Active | Active | Active | Active | Active | Active | Active | Active | Active | 20 |
| OC1CCC(Nc2nc(NCc3ccc(-c4ccco4)nc3)c3ncn(C4CCCC4)c3n2)CC1 (stereo unspecified) | 443 nM | 617 nM | 247 nM | 23 nM | 390 nM | 180 nM | 303 nM | – | – | – | – | – | – | – | – | – | – | – | – |
| NC1CCC(Nc2nc(NCc3cc(Cl)ccc3O)c3ncn(C4CCCC4)c3n2)CC1 (stereo unspecified) | 390 nM | 350 nM | 750 nM | 8 nM | 430 nM | 490 nM | 690 nM | 23 nM | – | – | – | – | – | – | – | – | – | – | – |
| NC1CCC(Nc2nc(NCc3ccc(-c4ccco4)nc3)c3ncn(C4CCCC4)c3n2)CC1 (stereo unspecified) | 97 nM | 86 nM | 30 nM | 10 nM | 33 nM | 44 nM | 67 nM | – | Active | Active | Active | Active | Active | Active | Active | Active | Active | Active | – |
| NC1CCC(Nc2nc(NCc3ccc(Br)cc3)c3ncn(C4CCCC4)c3n2)CC1 (stereo unspecified) | 1480 nM | 790 nM | 1510 nM | – | 850 nM | 995 nM | 1170 nM | – | – | – | – | – | – | – | – | – | – | – | – |
| CC[C@H](CO)Nc1nc(NCc2ccccc2)c2ncn(C(C)C)c2n1 [SELICICLIB] | – | – | 28600 nM | – | 12300 nM | – | – | – | – | – | – | – | – | – | – | – | – | – | – |
